According to ChEMBL document CHEMBL3817796, “Discovery of Novel 15-Lipoxygenase Activators To Shift the Human Arachidonic Acid Metabolic Network toward Inflammation Resolution” (J Med Chem, 2016):

Legend:
[1] = biological target: T1, Polyunsaturated fatty acid lipoxygenase ALOX15 (Homo sapiens) (UniProt P16050); assay: Activation of wild-type His6-tagged human 15-LOX expressed in Escherichia coli Rosetta DE3 assessed as 15-HpETE formation at 40 uM pre-incubated for 1 min before arachidonic acid substrate addition by cell free assay
T1 sequence (whole entry): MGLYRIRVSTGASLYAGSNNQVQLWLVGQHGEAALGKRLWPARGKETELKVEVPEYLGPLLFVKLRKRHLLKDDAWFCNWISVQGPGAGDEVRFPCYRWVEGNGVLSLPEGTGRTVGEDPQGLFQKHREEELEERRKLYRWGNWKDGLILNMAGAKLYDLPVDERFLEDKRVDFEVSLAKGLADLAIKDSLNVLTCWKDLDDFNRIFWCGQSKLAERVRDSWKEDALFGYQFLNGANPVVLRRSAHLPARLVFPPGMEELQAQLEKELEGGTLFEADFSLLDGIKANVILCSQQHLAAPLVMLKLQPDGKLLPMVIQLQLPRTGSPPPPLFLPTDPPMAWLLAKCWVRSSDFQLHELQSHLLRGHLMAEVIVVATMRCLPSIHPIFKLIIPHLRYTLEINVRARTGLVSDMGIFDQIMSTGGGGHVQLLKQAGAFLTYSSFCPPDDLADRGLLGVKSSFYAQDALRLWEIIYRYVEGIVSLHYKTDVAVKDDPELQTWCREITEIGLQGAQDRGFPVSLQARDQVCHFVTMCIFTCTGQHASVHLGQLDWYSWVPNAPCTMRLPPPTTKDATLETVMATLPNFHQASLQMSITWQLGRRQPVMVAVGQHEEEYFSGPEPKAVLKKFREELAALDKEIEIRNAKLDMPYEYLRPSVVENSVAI

[2] = biological target: T2, Polyunsaturated fatty acid 5-lipoxygenase (Homo sapiens) (UniProt P09917); assay: Inhibition of human 5-LOX expressed in Escherichia coli BL21-DE3 of assessed as reduction in H2DCFDA oxidation at 100 uM using arachidonic acid substrate incubated for 5 mins by fluorescence spectrophotometry
T2 sequence (whole entry): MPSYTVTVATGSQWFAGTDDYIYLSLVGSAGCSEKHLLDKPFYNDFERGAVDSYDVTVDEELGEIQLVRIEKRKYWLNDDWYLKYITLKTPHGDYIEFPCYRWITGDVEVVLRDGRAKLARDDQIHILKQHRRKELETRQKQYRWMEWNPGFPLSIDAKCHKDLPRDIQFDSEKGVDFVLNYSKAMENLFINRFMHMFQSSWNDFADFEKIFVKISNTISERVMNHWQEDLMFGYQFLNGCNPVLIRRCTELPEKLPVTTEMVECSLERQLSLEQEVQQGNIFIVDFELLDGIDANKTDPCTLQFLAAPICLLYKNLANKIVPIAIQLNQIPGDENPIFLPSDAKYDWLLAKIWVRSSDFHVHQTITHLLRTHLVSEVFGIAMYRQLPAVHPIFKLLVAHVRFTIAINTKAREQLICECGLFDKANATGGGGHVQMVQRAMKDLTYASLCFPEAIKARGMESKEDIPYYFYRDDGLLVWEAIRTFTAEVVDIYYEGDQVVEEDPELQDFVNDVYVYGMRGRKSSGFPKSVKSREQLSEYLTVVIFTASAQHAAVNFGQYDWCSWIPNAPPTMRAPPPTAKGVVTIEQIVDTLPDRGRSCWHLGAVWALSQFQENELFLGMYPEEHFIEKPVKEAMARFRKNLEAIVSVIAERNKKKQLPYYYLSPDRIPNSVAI
In short: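 Human 5-LOX activity followed as AA-driven oxidation of H2DCFDA to fluorescent dichlorofluorescein (ex 500/em 520 nm), recorded for 5 min. Compound handled as in the 15-LOX assay.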

[3] = biological target: T3, Prostaglandin G/H synthase 2 (Homo sapiens) (UniProt P35354); assay: Activation of COX2 (unknown origin) assessed as PGG2 to PGH2 conversion by measuring N,N,N',N'-tetramethyl-p-phenylenediamine oxidation at 100 uM by spectrophotometry
T3 sequence (whole entry): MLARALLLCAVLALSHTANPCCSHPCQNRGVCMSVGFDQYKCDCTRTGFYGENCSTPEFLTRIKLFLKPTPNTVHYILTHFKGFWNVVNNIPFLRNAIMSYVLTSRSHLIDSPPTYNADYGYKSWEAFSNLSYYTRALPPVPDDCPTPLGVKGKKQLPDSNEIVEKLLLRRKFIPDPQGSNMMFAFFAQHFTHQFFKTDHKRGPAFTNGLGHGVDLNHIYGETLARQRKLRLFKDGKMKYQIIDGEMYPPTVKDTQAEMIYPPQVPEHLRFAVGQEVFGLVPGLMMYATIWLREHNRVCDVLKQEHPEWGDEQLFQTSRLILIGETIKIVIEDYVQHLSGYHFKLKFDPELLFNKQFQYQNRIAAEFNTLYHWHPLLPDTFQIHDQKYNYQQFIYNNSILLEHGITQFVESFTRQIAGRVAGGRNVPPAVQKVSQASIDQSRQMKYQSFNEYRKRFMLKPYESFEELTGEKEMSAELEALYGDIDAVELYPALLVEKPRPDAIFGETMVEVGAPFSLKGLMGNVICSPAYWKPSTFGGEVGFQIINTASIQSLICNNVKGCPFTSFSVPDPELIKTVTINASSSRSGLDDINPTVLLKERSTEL

[4] = biological target: T1, Polyunsaturated fatty acid lipoxygenase ALOX15 (Homo sapiens); assay: Activation of 15-LOX in human whole blood assessed as 15-HETE production at 100 uM pre-incubated for 20 mins before stimulation with LPS and A23187 for 120 mins in presence of 2 uM 5-LOX inhibitor Zileuton by LC-MS/MS method; format: tissue-based
In short: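 Human blood preincubated 20 min at 37 °C with DMSO vehicle or compound in DMSO. LPS added at 100 μg/mL for 24 h at 37 °C, then A23187 at 20 μg/mL final. Samples frozen in liquid nitrogen at time points, lysed by freeze–thaw, with PGB2 internal standard. Analysed by C18 LC-MRM MS, negative ion. Change = control-normalized concentration minus 1, ×100%; 120 min value from AUC.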

%max [1]: 85% | inhibition [2]: < 5% | Activity [3]: < 5% | Activity [4]: 36%
SMILES: CN1CCN(CC(=O)N2N=C3/C(=C/c4ccccc4)CCCC3C2c2ccccc2)CC1 (centres undefined)
